How the values were obtained:
[1] = (§1) Inhibition of LTB4 induced chemotaxis of isolated human PMNs; assay type: functional
Procedure, shortened: (§2)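 Human PMNs from healthy donors' heparinized blood, isolated by dextran sedimentation, Ficoll and hypotonic lysis. Cells labeled with 51Cr (1 μCi/10^6 cells, 1 h, 37 °C), resuspended at 10^7 cells/mL in Hank's buffer with 1% BSA. LTB4 plus competitors in lower Boyden–Keller chamber, two 3 μm cellulose nitrate filters, 150 min at 37 °C, 5% CO2. Lower-filter radioactivity counted, expressed as percent of control. pKB from n experiments.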

Leukotriene B4 receptor = Leukotriene B4 receptor (Homo sapiens, UniProt Q9NPC1+Q15722); test: Inhibition of binding of [3H]LTB4 (1 nM) to intact human polymorphonuclear leukocytes (PMNs)
Procedure, shortened: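 Intact donor PMNs (10^6 cells) in Ca2+/Mg2+-free HBSS with 5 mM HEPES, incubated 20 min at 4 °C with 1 nM [3H]LTB4 (7.4 TBq/mmol), with or without competitors at various concentrations. Bound label measured by filtration. […] Screening at 10 μM.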

Homo sapiens = organism: Homo sapiens; test: as §1; assay type: functional; procedure, shortened: as §2

| Structure (SMILES) | pKB [1] | IC50 (Leukotriene B4 receptor) | pKB (Homo sapiens) |
| --- | --- | --- | --- |
| CCCCCC(O)/C=C/[C@H]1CCC[C@@](O)(CC(=O)[O-])C1.[Na+] (stereo in doubt; 2b) | 5.1 | 8 µM |  |
| O=C([O-])/C=C1/CCC[C@H](/C=C/C(O)CCCCc2ccccc2)C1.[Na+] (stereo in doubt; 10a) |  | > 10 µM |  |
| CCCCCC(O)/C=C/[C@H]1CCC[C@](O)(CC(=O)[O-])C1.[Na+] (stereo in doubt; 2c) |  | > 10 µM |  |
| O=C([O-])/C=C1/CCC[C@H](/C=C/C(O)CCCCc2ccccc2)C1.[Na+] (stereo in doubt; form 1) |  | > 10 µM |  |
| O=C([O-])C[C@]1(O)CCC[C@H](/C=C/C(O)CCCCc2ccccc2)C1.[Na+] (stereo in doubt; 3b) | 6.57 | 0.8 µM |  |
| O=C([O-])/C=C1\CCC[C@H](/C=C\C(O)CCCCc2ccccc2)C1.[Na+] (some centres undefined) |  | 1.3 µM |  |
| CN(C)OC(=O)/C=C1/CCC[C@H](/C=C/C(O)CCCCc2ccccc2)C1 (some centres undefined) |  | 7 µM |  |
| O=C([O-])C[C@]1(O)CCC[C@H](CCC(O)CCCCc2ccccc2)C1.[Na+] (some centres undefined) |  | 5.3 µM |  |
| CCCCCCCCC(O)/C=C/[C@H]1CCC[C@@](O)(CC(=O)[O-])C1.[Na+] (stereo in doubt; 4b) |  | 0.9 µM | 6.42 |
| O=C([O-])C[C@@H]1CCC[C@H](CCC(O)CCCCc2ccccc2)C1.[Na+] (some centres undefined) |  | 2.6 µM |  |
| CN(C)C(=O)C[C@]1(O)CCC[C@H](/C=C/[C@H](O)CCCCc2ccccc2)C1 |  | > 10 µM |  |
| CN(C)C(=O)C[C@]1(O)CCC[C@H](/C=C/C(C)(O)CCCCc2ccccc2)C1 (stereo in doubt; 15b) |  | 7 µM |  |
| CCCCCCCCC(O)/C=C/[C@H]1CCC[C@](O)(CC(=O)[O-])C1.[Na+] (stereo in doubt; 4d) |  | 2.5 µM |  |
| O=C([O-])/C=C1/CCC[C@H](/C=C/C(O)CCCCc2ccccc2)C1.[Na+] (stereo in doubt; form 2) |  | 0.5 µM |  |
| CN(C)C(=O)C[C@]1(O)CCC[C@H](/C=C/[C@@H](O)CCCCc2ccccc2)C1 | 7.5 | 0.04 µM |  |
| O=C([O-])C[C@]1(O)CCC[C@H](/C=C/C(O)(CCCCc2ccccc2)CC(=O)O)C1.[Na+] (some centres undefined) |  | > 10 µM |  |

| Structure (SMILES) | pKB [1] | IC50 (Leukotriene B4 receptor) | pKB (Homo sapiens) |
| --- | --- | --- | --- |
| CCCCCCCCC(O)/C=C/[C@H]1CCC[C@@](O)(CC(=O)[O-])C1.[Na+] (stereo in doubt; 4a) |  | > 10 µM |  |
| CCCCCC(O)/C=C/[C@H]1CCC[C@@](O)(CC(=O)[O-])C1.[Na+] (stereo in doubt; 2a) |  | > 10 µM |  |
| CN(C)C(=O)C[C@]1(O)CCC[C@H](/C=C/C(F)CCCCc2ccccc2)C1 (stereo in doubt; 16b) |  | 6.5 µM |  |
| CN(C)C(=O)C[C@]1(O)CCC[C@H](/C=C/C(C)(O)CCCCc2ccccc2)C1 (stereo in doubt; form 1) |  | 4.5 µM |  |
| CN(C)OC(=O)C[C@]1(O)CCC[C@H](/C=C/C(O)CCCCc2ccccc2)C1 (some centres undefined) |  | > 10 µM |  |
| O=C([O-])C[C@@]1(O)CCC[C@H](/C=C/C(O)CCCCc2ccccc2)C1.[Na+] (stereo in doubt; 3c) |  | > 10 µM |  |
| O=C([O-])C[C@@]1(O)CCC[C@H](/C=C/C(O)CCCCc2ccccc2)C1.[Na+] (stereo in doubt; 3d) | 6.31 | 1.5 µM |  |
| O=C([O-])C[C@]1(O)CCC[C@H](/C=C/C(=O)CCCCc2ccccc2)C1.[Na+] |  | > 10 µM |  |
| CN(C)OC(=O)/C=C1/CCC[C@@H](/C=C/C(O)CCCCc2ccccc2)C1 (some centres undefined) |  | 1 µM |  |
| CN(C)C(=O)C[C@]1(O)CCC[C@H](/C=C/C(C)(O)CCCCc2ccccc2)C1 (stereo in doubt; form 2) |  | > 10 µM |  |
| O=C([O-])C[C@]1(O)CCC[C@H](/C=C/C(O)CCCCc2ccccc2)C1.[Na+] (stereo in doubt; 3a) |  | > 10 µM |  |
| CCCCCC(O)/C=C/[C@H]1CCC[C@](O)(CC(=O)[O-])C1.[Na+] (stereo in doubt; 2d) |  | 10 µM | 5.25 |
| CC(=O)OC(/C=C/[C@H]1CCC/C(=C/C(=O)N(C)C)C1)CCCCc1ccccc1 (some centres undefined) |  | > 10 µM |  |
| CN(C)C(=O)C[C@]1(O)CCC[C@H](/C=C/C(F)CCCCc2ccccc2)C1 (stereo in doubt; 16 a) |  | 2 µM |  |
| CN(C)OC(=O)C[C@@]1(O)CCC[C@H](/C=C/C(O)CCCCc2ccccc2)C1 (some centres undefined) | 6.91 | 0.08 µM |  |
| CCCCCCCCC(O)/C=C/[C@H]1CCC[C@](O)(CC(=O)[O-])C1.[Na+] (stereo in doubt; 4c) |  | 4 µM |  |

— ChEMBL document CHEMBL1132545, “Synthesis and structure-activity relationships of new 1, 3-disubstituted cyclohexanes as structurally rigid leukotriene B(4) receptor antagonists” (J Med Chem, 1999)
